Measurements as given in publication PMC3389222 (Bioorganic & medicinal chemistry letters, 2012).
Like-named read-outs stand apart in the source and are kept apart here.

How the values were obtained:
HCV [1] = conditions: cited from earlier work
[2] = Stability in human liver microsomes; format: in vitro ADME; conditions: for Elimination rate constant (k): 1 μM compound, 1 mg/mL microsomal protein; for microsomal CLint at 1 μM: human
Procedure, shortened: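 Test compound incubated with human liver microsomes in potassium phosphate buffer. Samples taken at 5, 15, 30 and 60 min and analysed by LC-MS/MS. The elimination rate constant (k) was determined, and half-life (t1/2) and intrinsic clearance (CLint) were calculated from k.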

HCV 1b replicon = HCV 1b replicon system, block of HCV replication; format: cell-based; conditions: for EC90: read-out: HCV Replicon EC90
HCV [3] = conditions: read-out: in vitro potency (EC50); cited from earlier work
PBM cells [4] = tested on: PBM cells
PBM cells [5] = test: Cytotoxicity in PBM cells
[6] = Cytotoxicity in CEM cells; format: cell-based; conditions: human
[7] = Hepatitis C virus, read-out: HCV Replicon EC50, HCV 1b replicon system
[8] = Hepatitis C virus, read-out: HCV Replicon EC50

Question: With `COC(=O)N[C@H](C(=O)N1CCC[C@H]1c1ncc(-c2ccc(-c3ccc(-c4cnc([C@@H]5CCCN5C(=O)[C@@H](NC(=O)OC)C(C)C)[nH]4)cc3)cc2)[nH]1)C(C)C` [BMS-790052] as the compound, how does the viral load decline (HCV [1]; after a single 100 mg dose) read?
Answer: ≈ 3.3 log10

Question: What about the “toxicity after single dose” value (HCV [1]; single 100 mg dose) of the same compound?
Answer: no signs of toxicity

Question: What about the “Elimination rate constant (k)” value [2] of the same compound?
Answer: 0.012

Question: What about the EC50 (HCV 1b replicon; [7]) of the same compound?
Answer: 0.0042 ± 0.0015 nM

Question: What about the EC50 (HCV [3]) of the same compound?
Answer: ≤ 0.05 nM

Question: For `COC(=O)N[C@H](C(=O)N1CCC[C@H]1c1nc(Br)c(-c2ccc(-c3ccc(-c4[nH]c([C@@H]5CCCN5C(=O)[C@@H](NC(=O)OC)C(C)C)nc4Br)cc3)cc2)[nH]1)C(C)C` [Compound 5a], which “Elimination rate constant (k)” value [2] is on record?
Answer: 0.01

Question: And the EC50 (HCV 1b replicon; [7])?
Answer: 0.0059 ± 0.0039 nM

Question: For `COC(=O)N[C@H](C(=O)N1CCC[C@H]1c1nc(Cl)c(-c2ccc(-c3ccc(-c4[nH]c([C@@H]5CCCN5C(=O)[C@@H](NC(=O)OC)C(C)C)nc4Cl)cc3)cc2)[nH]1)C(C)C` [Compound 5b], which “Elimination rate constant (k)” value [2] is on record?
Answer: 0.0058

Question: And the microsomal CLint at 1 μM [2]?
Answer: < 8.6 µL/min/mg

Question: What about the EC50 (HCV 1b replicon; [7]) of the same compound?
Answer: 0.0064 ± 0.003 nM

Question: For `COC(=O)N[C@H](C(=O)N1CCC[C@H]1c1nc(I)c(-c2ccc(-c3ccc(-c4[nH]c([C@@H]5CCCN5C(=O)[C@@H](NC(=O)OC)C(C)C)nc4I)cc3)cc2)[nH]1)C(C)C` [Compound 5c], which “Elimination rate constant (k)” value [2] is on record?
Answer: 0.018

Question: And the EC50 (HCV 1b replicon; [7])?
Answer: 0.0055 ± 0.0019 nM

Question: What about the “toxicity in primary human lymphocytes relative to reference compound 1” value (PBM cells [4]) of the same compound?
Answer: increased toxicity

Question: With `COC(=O)N[C@H](C(=O)N1CCC[C@H]1c1nc(F)c(-c2ccc(-c3ccc(-c4[nH]c([C@@H]5CCCN5C(=O)[C@@H](NC(=O)OC)C(C)C)nc4F)cc3)cc2)[nH]1)C(C)C` [Compound 5d] as the compound, how does the “Elimination rate constant (k)” value [2] read?
Answer: 0.0056

Question: And the microsomal CLint at 1 μM [2]?
Answer: < 8.6 µL/min/mg

Question: What about the EC50 (HCV 1b replicon; [7]) of the same compound?
Answer: 0.0068 ± 0.0033 nM

Question: And the “toxicity in primary human lymphocytes relative to reference compound 1” value (PBM cells [5])?
Answer: increased toxicity

Question: With `COC(=O)N[C@H](C(=O)N1CCC[C@H]1c1ncc(-c2ccc(-c3ccc(-c4[nH]c([C@@H]5CCCN5C(=O)[C@@H](NC(=O)OC)C(C)C)nc4F)cc3)cc2)[nH]1)C(C)C` [Compound 5e] as the compound, how does the EC50 (HCV 1b replicon; [7]) read?
Answer: 0.0144 ± 0.004 nM

Question: With `COC(=O)N[C@H](C(=O)N1CCC[C@H]1c1nc(-c2ccccc2)c(-c2ccc(-c3ccc(-c4[nH]c([C@@H]5CCCN5C(=O)[C@@H](NC(=O)OC)C(C)C)nc4-c4ccccc4)cc3)cc2)[nH]1)C(C)C` [Compound 6] as the compound, how does the EC50 (HCV 1b replicon; [7]) read?
Answer: 0.2 nM

Question: With `COC(=O)N[C@H](C(=O)N1CCC[C@H]1c1nc(-c2ccco2)c(-c2ccc(-c3ccc(-c4[nH]c([C@@H]5CCCN5C(=O)[C@@H](NC(=O)OC)C(C)C)nc4-c4ccco4)cc3)cc2)[nH]1)C(C)C` [Compound 7] as the compound, how does the EC50 (HCV 1b replicon; [7]) read?
Answer: 0.026 nM

Question: With `COC(=O)N[C@H](C(=O)N1CCC[C@H]1c1nc(-c2cccs2)c(-c2ccc(-c3ccc(-c4[nH]c([C@@H]5CCCN5C(=O)[C@@H](NC(=O)OC)C(C)C)nc4-c4cccs4)cc3)cc2)[nH]1)C(C)C` [Compound 8] as the compound, how does the EC50 (HCV 1b replicon; [7]) read?
Answer: 0.1 nM

Question: For `COC(=O)N[C@H](C(=O)N1C[C@@H](N=[N+]=[N-])C[C@H]1c1ncc(-c2ccc(-c3ccc(-c4cnc([C@@H]5C[C@H](N=[N+]=[N-])CN5C(=O)[C@@H](NC(=O)OC)C(C)C)[nH]4)cc3)cc2)[nH]1)C(C)C` [Compound 9], which EC50 (HCV 1b replicon; [7]) is on record?
Answer: 0.023 nM

Question: What about the EC90 (HCV 1b replicon; Hepatitis C virus) of the same compound?
Answer: 0.0352 nM

Question: With `COC(=O)N[C@H](C(=O)N1C[C@H](N=[N+]=[N-])C[C@H]1c1ncc(-c2ccc(-c3ccc(-c4cnc([C@@H]5C[C@@H](N=[N+]=[N-])CN5C(=O)[C@@H](NC(=O)OC)C(C)C)[nH]4)cc3)cc2)[nH]1)C(C)C` [Compound 10] as the compound, how does the EC50 (HCV 1b replicon; [7]) read?
Answer: 0.0095 nM

Question: What about the EC90 (HCV 1b replicon; Hepatitis C virus) of the same compound?
Answer: 0.0542 ± 0.0341 nM

Question: What about the EC50 (HCV 1b replicon; read-out: HCV Replicon EC50, HCV 1b replicon system) of the same compound?
Answer: 0.0184 ± 0.0126 nM

Question: With `COC(=O)N[C@H](C(=O)N1C[C@H](n2cc(-c3ccccc3)nn2)C[C@H]1c1ncc(-c2ccc(-c3ccc(-c4cnc([C@@H]5C[C@@H](n6cc(-c7ccccc7)nn6)CN5C(=O)[C@@H](NC(=O)OC)C(C)C)[nH]4)cc3)cc2)[nH]1)C(C)C` [Compound 11] as the compound, how does the EC50 (HCV 1b replicon; [8]) read?
Answer: 2.7 nM

Question: And the EC90 (HCV 1b replicon; Hepatitis C virus)?
Answer: 9.2 nM

Question: Which EC50 (HCV 1b replicon; [8]) does the source give for `COC(=O)N[C@H](C(=O)N1C[C@H](n2cc(C(=O)OC)nn2)C[C@H]1c1ncc(-c2ccc(-c3ccc(-c4cnc([C@@H]5C[C@@H](n6cc(C(=O)OC)nn6)CN5C(=O)[C@@H](NC(=O)OC)C(C)C)[nH]4)cc3)cc2)[nH]1)C(C)C` [Compound 12] here?
Answer: 0.0118 nM

Question: And the EC90 (HCV 1b replicon; Hepatitis C virus)?
Answer: 0.0428 nM

Question: What does the source list for `COC(=O)N[C@H](C(=O)N1C[C@@H](n2cc(-c3ccccc3)nn2)C[C@H]1c1ncc(-c2ccc(-c3ccc(-c4cnc([C@@H]5C[C@H](n6cc(-c7ccccc7)nn6)CN5C(=O)[C@@H](NC(=O)OC)C(C)C)[nH]4)cc3)cc2)[nH]1)C(C)C` [Compound 13]?
Answer: EC90 (HCV 1b replicon; Hepatitis C virus): > 10 nM; CC50 [6]: > 100000 nM

Question: Which EC50 (HCV 1b replicon; [8]) does the source give for `COC(=O)N[C@H](C(=O)N1C[C@@H](n2cc(C(=O)OC)nn2)C[C@H]1c1ncc(-c2ccc(-c3ccc(-c4cnc([C@@H]5C[C@H](n6cc(C(=O)OC)nn6)CN5C(=O)[C@@H](NC(=O)OC)C(C)C)[nH]4)cc3)cc2)[nH]1)C(C)C` [Compound 14] here?
Answer: > 10 nM

Question: And the EC90 (HCV 1b replicon; Hepatitis C virus)?
Answer: > 10 nM

Question: For `COC(=O)N[C@H](C(=O)N1C[C@H](N=[N+]=[N-])C[C@H]1c1nc(Cl)c(-c2ccc(-c3ccc(-c4[nH]c([C@@H]5C[C@@H](N=[N+]=[N-])CN5C(=O)[C@@H](NC(=O)OC)C(C)C)nc4Cl)cc3)cc2)[nH]1)C(C)C` [Compound 15], which EC50 (HCV 1b replicon; [8]) is on record?
Answer: 0.0047 nM

Question: What about the EC90 (HCV 1b replicon; Hepatitis C virus) of the same compound?
Answer: 0.0096 nM

Question: Which EC50 (HCV 1b replicon; [7]) does the source give for `COC(=O)N[C@H](C(=O)N1C[C@H](N=[N+]=[N-])C[C@H]1c1ncc(-c2ccc(-c3ccc(-c4[nH]c([C@@H]5C[C@@H](N=[N+]=[N-])CN5C(=O)[C@@H](NC(=O)OC)C(C)C)nc4Cl)cc3)cc2)[nH]1)C(C)C` [Compound 16] here?
Answer: 0.0063 nM

Question: What does the source list for `COC(=O)N[C@H](C(=O)N1C[C@H](N=[N+]=[N-])C[C@H]1c1nc(Br)c(-c2ccc(-c3ccc(-c4[nH]c([C@@H]5C[C@@H](N=[N+]=[N-])CN5C(=O)[C@@H](NC(=O)OC)C(C)C)nc4Br)cc3)cc2)[nH]1)C(C)C` [Compound 17]?
Answer: EC50 (HCV 1b replicon; [8]): 0.0026 nM; EC90 (HCV 1b replicon; Hepatitis C virus): 0.0216 nM

Question: Which results are given for `COC(=O)N[C@H](C(=O)N1C[C@@H](N=[N+]=[N-])C[C@H]1c1nc(Cl)c(-c2ccc(-c3ccc(-c4[nH]c([C@@H]5C[C@H](N=[N+]=[N-])CN5C(=O)[C@@H](NC(=O)OC)C(C)C)nc4Cl)cc3)cc2)[nH]1)C(C)C` [Compound 18]?
Answer: EC50 (HCV 1b replicon; [8]): 0.0112 nM; EC90 (HCV 1b replicon; Hepatitis C virus): 0.0746 nM

Question: With `COC(=O)N[C@H](C(=O)N1C[C@@H](N=[N+]=[N-])C[C@H]1c1nc(Br)c(-c2ccc(-c3ccc(-c4[nH]c([C@@H]5C[C@H](N=[N+]=[N-])CN5C(=O)[C@@H](NC(=O)OC)C(C)C)nc4Br)cc3)cc2)[nH]1)C(C)C` [Compound 19] as the compound, how does the EC50 (HCV 1b replicon; [8]) read?
Answer: 0.0083 nM

Question: What about the EC90 (HCV 1b replicon; Hepatitis C virus) of the same compound?
Answer: 0.0553 nM
